Results published in ChEMBL document CHEMBL1649469, “Pharmacokinetics of nikkomycin Z after single rising oral doses” (Antimicrob Agents Chemother, 2009).

Key:
[1] = Cmax in healthy human at 2000 […], po administered as single dose measured after 72 hrs by HPLC method; type: ADME, organism-based; design: route oral; details: in vivo
Method in brief: (§1)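 Healthy fasting male volunteers, two groups of six, each given two of three single oral capsule doses plus a random placebo, with a 2-week washout. About 12 blood samples were taken over 24 h, then at 48 and 72 h. Plasma was assayed by validated HPLC-UV (LLOQ 48 ng/ml). Noncompartmental analysis: Cmax/Tmax observed, AUC0-t* by linear trapezoid, λz from the terminal log-linear phase, AUC0-∞ = AUC0-t* + C*/λz.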

[2] = Tmax in healthy human at […], po administered as single dose measured after 72 hrs by HPLC method; type: ADME, organism-based; design: route oral; details: in vivo; method in brief: as §1
[3] = Tmax in healthy human at 500 […], po administered as single dose measured after 72 hrs by HPLC method; type: ADME, organism-based; design: route oral; details: in vivo; method in brief: as §1
[4] = Tmax in healthy human at 1000 […], po administered as single dose measured after 72 hrs by HPLC method; type: ADME, organism-based; design: route oral; details: in vivo; method in brief: as §1
[5] = Tmax in healthy human at 1500 […], po administered as single dose measured after 72 hrs by HPLC method; type: ADME, organism-based; design: route oral; details: in vivo; method in brief: as §1
[6] = AUC (0 to t) in healthy human at 1500 […], po administered as single dose measured after 72 hrs by HPLC method; type: ADME, organism-based; design: time < 72 hr, route oral; details: plasma; method in brief: as §1
[7] = AUC (0 to t) in healthy human at 1750 […], po administered as single dose measured after 72 hrs by HPLC method; type: ADME, organism-based; design: time < 72 hr, route oral; details: plasma; method in brief: as §1
[8] = AUC (0 to t) in healthy human at 2000 […], po administered as single dose measured after 72 hrs by HPLC method; type: ADME, organism-based; design: time < 72 hr, route oral; details: plasma; method in brief: as §1
[9] = AUC (0 to infinity) in healthy human at […], po administered as single dose measured after 72 hrs by HPLC method; type: ADME, organism-based; design: time infinity, route oral; details: plasma; method in brief: as §1
[10] = AUC (0 to infinity) in healthy human at 500 […], po administered as single dose measured after 72 hrs by HPLC method; type: ADME, organism-based; design: time infinity, route oral; details: plasma; method in brief: as §1
[11] = Relative bioavailability based on AUC (0 to infinity) in healthy human at 1750 […], po administered as single dose by HPLC method; type: ADME, organism-based; details: in vivo
Method in brief: (§2)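 Relative bioavailability is AUC0-∞ at the test dose relative to the group's reference dose: 250 mg for group 1 (1,000 and 1,750 mg), 500 mg for group 2 (1,500 and 2,000 mg). Same volunteers, single oral doses, plasma sampling to 72 h and HPLC-UV assay as above.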

[12] = Relative bioavailability based on AUC (0 to infinity) in healthy human at 1500 […], po administered as single dose by HPLC method; type: ADME, organism-based; details: in vivo; method in brief: as §2
[13] = Relative bioavailability based on AUC (0 to infinity) in healthy human at 2000 […], po administered as single dose by HPLC method; type: ADME, organism-based; details: in vivo; method in brief: as §2
[14] = Oral clearance in healthy human at 250 to 2000 […] administered as single dose by HPLC method; type: ADME, organism-based; details: in vivo
Method in brief: (§3)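 Population PK model: one compartment, first-order absorption with lag time, first-order elimination, fitted to plasma HPLC concentrations from single oral doses of 250–2,000 mg in healthy fasting men. F for 250–500 mg was fixed at 1, and doses of 1,500–2,000 mg were assumed to share one F. Posterior predictive check used.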

Homo sapiens [15] = test: Volume of distribution in healthy human at 250 to 2000 […], po administered as single dose by HPLC method; type: ADME, organism-based; design: route oral; details: in vivo; method in brief: as §3
Homo sapiens [16] = test: Absorption time lag in healthy human at 250 to 2000 […], po administered as single dose by HPLC method; type: ADME, organism-based; design: route oral; details: in vivo; method in brief: as §3
[17] = Relative bioavailability in healthy human at 1000 […], po administered as single dose by HPLC method; type: ADME, organism-based; details: in vivo; method in brief: as §3
[18] = Relative bioavailability in healthy human at 1500 to 2000 […], po administered as single dose by HPLC method; type: ADME, organism-based; details: in vivo; method in brief: as §3
Homo sapiens [19] = test: Toxicity in healthy human assessed as occurrence of headache at […], po administered as single dose; type: organism-based; design: route oral; details: in vivo
Homo sapiens [20] = test: Toxicity in healthy human assessed as occurrence of dizziness at […], po administered as single dose; type: organism-based; design: route oral; details: in vivo
Homo sapiens [21] = test: Hepatotoxicity in healthy human assessed as elevated bilirubin level at 1000 […], po administered as single dose after 72 hrs; type: toxicity, organism-based; design: route oral; details: in vivo
Homo sapiens [22] = test: Hepatotoxicity in healthy human assessed as elevated alkaline phosphatase level at 1000 […], po administered as single dose after 72 hrs; type: toxicity, organism-based; design: route oral; details: in vivo
Homo sapiens [23] = test: Hepatotoxicity in healthy human assessed as elevated aspartate transaminase level at 1000 […], po administered as single dose after 72 hrs; type: toxicity, organism-based; design: route oral; details: in vivo
Homo sapiens [24] = test: Hepatotoxicity in healthy human assessed as elevated bilirubin level at 1000 […], po administered as single dose after 7 days post dosing; type: toxicity, organism-based; design: route oral; details: in vivo, 168 h
Homo sapiens [25] = test: Hepatotoxicity in healthy human assessed as elevated bilirubin level at 1000 […], po administered as single dose after 48 hrs; type: toxicity, organism-based; design: route oral; details: in vivo
Homo sapiens [26] = test: Hepatotoxicity in healthy human assessed as elevated alkaline phosphatase level at 1000 […], po administered as single dose after 48 hrs; type: toxicity, organism-based; design: route oral; details: in vivo
Homo sapiens [27] = test: Hepatotoxicity in healthy human assessed as elevated aspartate transaminase level at 1000 […], po administered as single dose after 48 hrs; type: toxicity, organism-based; design: route oral; details: in vivo
[28] = Cmax in healthy human at 250 mg, po administered as single dose measured after 72 hrs by HPLC method; details: in vivo
[29] = Cmax in healthy human at 500 mg, po administered as single dose measured after 72 hrs by HPLC method; details: in vivo
[30] = Cmax in healthy human at 1000 mg, po administered as single dose measured after 72 hrs by HPLC method; details: in vivo
[31] = Cmax in healthy human at 1500 mg, po administered as single dose measured after 72 hrs by HPLC method; details: in vivo
[32] = Cmax in healthy human at 1750 mg, po administered as single dose measured after 72 hrs by HPLC method; details: in vivo
[33] = Tmax in healthy human at 1750 mg, po administered as single dose measured after 72 hrs by HPLC method; details: in vivo
[34] = Tmax in healthy human at 2000 mg, po administered as single dose measured after 72 hrs by HPLC method; details: in vivo
[35] = AUC (0 to t) in healthy human at 250 mg, po administered as single dose measured after 72 hrs by HPLC method; details: plasma
[36] = AUC (0 to t) in healthy human at 500 mg, po administered as single dose measured after 72 hrs by HPLC method; details: plasma
[37] = AUC (0 to t) in healthy human at 1000 mg, po administered as single dose measured after 72 hrs by HPLC method; details: plasma
[38] = Terminal half life in healthy human at 250 mg, po administered as single dose measured after 72 hrs by HPLC method; details: in vivo, read-out: beta t1/2 (converted)
[39] = Terminal half life in healthy human at 500 mg, po administered as single dose measured after 72 hrs by HPLC method; details: in vivo, read-out: beta t1/2 (converted)
[40] = Terminal half life in healthy human at 1000 mg, po administered as single dose measured after 72 hrs by HPLC method; details: in vivo, read-out: beta t1/2 (converted)
[41] = Terminal half life in healthy human at 1500 mg, po administered as single dose measured after 72 hrs by HPLC method; details: in vivo, read-out: beta t1/2 (converted)
[42] = Terminal half life in healthy human at 1750 mg, po administered as single dose measured after 72 hrs by HPLC method; details: in vivo, read-out: beta t1/2 (converted)
[43] = Terminal half life in healthy human at 2000 mg, po administered as single dose measured after 72 hrs by HPLC method; details: in vivo, read-out: beta t1/2 (converted)
[44] = AUC (0 to infinity) in healthy human at 1000 mg, po administered as single dose measured after 72 hrs by HPLC method; details: plasma
[45] = AUC (0 to infinity) in healthy human at 1500 mg, po administered as single dose measured after 72 hrs by HPLC method; details: plasma
[46] = AUC (0 to infinity) in healthy human at 1750 mg, po administered as single dose measured after 72 hrs by HPLC method; details: plasma
[47] = AUC (0 to infinity) in healthy human at 2000 mg, po administered as single dose measured after 72 hrs by HPLC method; details: plasma
[48] = First-order absorption rate constant in healthy human at 250 to 2000 mg, po administered as single dose by HPLC method; details: in vivo

Cmax [1]: 6420 ng/mL
Tmax [2]: 2 h
Tmax [3]: 3 h
Tmax [4]: 4 h
Tmax [5]: 2 h
AUC(0-t) at 72 h [6]: 30300 ng·h/mL
AUC(0-t) at 72 h [7]: 37400 ng·h/mL
AUC(0-t) at 72 h [8]: 40200 ng·h/mL
AUC(0-inf) [9]: 11600 ng·h/mL
AUC(0-inf) [10]: 24600 ng·h/mL
bioavailability [11]: 47%
bioavailability [12]: 41%
bioavailability [13]: 41%
CL/F [14]: 367 mL/min
Vd (Homo sapiens [15]): 41.5 L
Tlag (Homo sapiens [16]): 0.695 h
bioavailability [17]: 61.6%
bioavailability [18]: 43.9%
Cmax [28]: 2210 ng/mL
Cmax [29]: 3990 ng/mL
Cmax [30]: 5140 ng/mL
Cmax [31]: 4850 ng/mL
Cmax [32]: 6440 ng/mL
Tmax [33]: 4 h
Tmax [34]: 4 h
AUC(0-t) at 72 h [35]: 11300 ng·h/mL
AUC(0-t) at 72 h [36]: 24300 ng·h/mL
AUC(0-t) at 72 h [37]: 32100 ng·h/mL
half-life [38]: 2.53 h
half-life [39]: 2.22 h
half-life [40]: 2.06 h
half-life [41]: 2.21 h
half-life [42]: 2.12 h
half-life [43]: 2.09 h
AUC(0-inf) [44]: 32500 ng·h/mL
AUC(0-inf) [45]: 30600 ng·h/mL
AUC(0-inf) [46]: 37900 ng·h/mL
AUC(0-inf) [47]: 40700 ng·h/mL
Ka [48]: 0.000113 s⁻¹
SMILES: C[C@@H]([C@H](N)C(=O)N[C@H](C(=O)O)[C@H]1O[C@@H](n2ccc(=O)[nH]c2=O)[C@H](O)[C@@H]1O)[C@H](O)c1ccc(O)cn1 [NIKKOMYCIN]
Activity (Homo sapiens [19]): Toxic
Activity (Homo sapiens [20]): Toxic
Activity (Homo sapiens [21]): Toxic
Activity (Homo sapiens [22]): Toxic
Activity (Homo sapiens [23]): Toxic
Activity (Homo sapiens [24]): Non-toxic
Activity (Homo sapiens [25]): Non-toxic
Activity (Homo sapiens [26]): Non-toxic
Activity (Homo sapiens [27]): Non-toxic
